Assay outcomes from PubChem BioAssay.
In the library only some 4.5% were active in any assay of this set; here they are far more common.
TAAR1 antag = human TAAR1 antagonists, primary screen, Fluo-8 calcium fluorescence, CHO RD-HGA16 cells; Trace amine-associated receptor 1 (Homo sapiens), Q96RJ0; antagonist; inhibition, % at 3 µM; 1.5% of 360,000 active; AID 624466, 2012;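 active means inhibition above a per-plate cutoff, the mean inhibition of test compounds on that plate plus 3 SD, cut at about 49% in these data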;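 further: 0% = DMSO plus EC80 beta-PEA response and 100% = DMSO alone without agonist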
Target sequence (Q96RJ0 whole entry, looked up): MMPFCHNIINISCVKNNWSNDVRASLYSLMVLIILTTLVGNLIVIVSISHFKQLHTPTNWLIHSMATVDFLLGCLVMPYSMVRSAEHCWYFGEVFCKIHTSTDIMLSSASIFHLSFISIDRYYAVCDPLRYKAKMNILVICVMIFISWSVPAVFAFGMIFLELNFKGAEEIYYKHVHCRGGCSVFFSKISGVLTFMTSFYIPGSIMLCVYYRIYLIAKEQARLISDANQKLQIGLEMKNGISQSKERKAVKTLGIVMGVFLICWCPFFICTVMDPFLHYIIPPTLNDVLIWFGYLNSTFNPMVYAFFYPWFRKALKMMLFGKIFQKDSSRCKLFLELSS
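Test system: RD-HGA16 CHO cells with stable hTAAR1 and Gα16 / Probe or stimulus: EC80 β-phenethylamine stimulus / Times: seeding 17-24 h prior, 75-min 37 °C, 30-min RT dye loading / Detection: Fluo-8 calcium-sensitive fluorescence / Read-out basis: % inhibition scaled between DMSO and EC80 PEA controls / Repeats: singlicate, one well per test compound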
OX1R antag-1 = OX1R (HCRTR1) antagonists, primary screen, fluorescence, CHO/OX1R cells, Fluo-8 calcium, orexin A. Orexin/Hypocretin receptor type 1 (Homo sapiens), O43613. Fluo-8 calcium fluorescence. inhibition, % at 5 µM. 0.43% of 330,000 active;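 active means inhibition above its plate's threshold, mean inhibition of all tested compounds on the plate plus 3 SD, cut at about 37% in these data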;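 further: 0% = orexin A challenge wells and 100% = SB-334867-A antagonist wells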
OX1R antag-2 = antagonists of human orexin 1 receptor (OX1R); OX1R-expressing cells, FRET antagonist read-out; inhibition, % at 6.6 µM; AID 485270, 2010; 1.8% of 330,000 active; Orexin/Hypocretin receptor type 1 (Homo sapiens), O43613; in the data active means inhibition mostly above about 38%, no sharp cut-off; inactive means mostly below about 40%;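 further: 0% = agonist challenge alone and 100% = reference antagonist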
TAAR1 agonist = human TAAR1 agonists, primary screen, Fluo-8 calcium fluorescence, CHO RD-HGA16 cells; vehicle wells 0%, saturating PEA agonist 100%; AID 624467, 2012; activation, % at 3 µM; 0.99% of 360,000 active;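 active means activation above the mean activation of all test compounds in the run plus 3 SD, cut at about 38% in these data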
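Assay system: CHO-derived RD-HGA16 cells with stable Gα16 and human TAAR1; timing: 17-24 h seeding, 75 min 37 °C dye, 30 min RT; read-out: % activation from peak over basal fluorescence ratio, DMSO-to-PEA scaled; measured by: kinetic Fluo-8 calcium fluorescence; benchmarks: low control DMSO, high control PEA (EC100); doses: 3 µM single concentration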
GPR7 antagonist = GPR7 receptor antagonists, primary screen, cell-based, fluorescence, single concentration; inhibition, % at 4.4 µM; Neuropeptides B/W receptor type 1 (Homo sapiens), P48145; 1.1% of 290,000 active; GPR7-expressing cells, fluorescence antagonist assay; in the data active means inhibition above about 16%, passing the limit was not always enough;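 further: cells stimulated with the agonist NPW; 0% = agonist with vehicle and 100% = vehicle without agonist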
CHO parental Ca = ATP-evoked calcium signal inhibitors, parental CHO, primary screen, counter-screen for OX1R antagonist project, cell-based, fluorescence, Fluo-8 calcium dye | parental CHO-K1, ATP-induced calcium, Fluo-8 fluorescence | inhibition, % at 5.6 µM | 0.63% of 330,000 active | AID 463079, 2010;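 active means inhibition above that plate's mean sample inhibition plus 3 SD, cut at about 26% in these data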;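 further: 0% = ATP-challenged DMSO wells and 100% = DMSO wells without ATP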
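Material: parental CHO cells / Compound: single nominal dose of 5.6 µM per compound / Signal: Fluo-8 fluorescence / Replicates: singlicate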
An asterisk follows results filed as active; / = no result shown; + = active, no number.

SMILES	TAAR1 antag	OX1R antag-1	OX1R antag-2	TAAR1 agonist	GPR7 antagonist	CHO parental Ca
O=C(Nc1ccc(OCc2ccccc2)cc1)c1cccs1	24.5	-13.4	16.9	7.4	-0.5	14.9
COc1cc(/C=C2/SC(=O)NC2=O)ccc1OCc1ccccc1	-6.5	-18.7	53.6*	5.0	2.7	-6.7
CCN(CC)CC(=O)Nc1cccc2c1C(=O)c1ccccc1C2=O	1.1	-1.6	13.3	6.7	-11.4	-17.1
COc1ccc(-c2cc(NC=O)c3ncc(-c4cccc(OC)c4)n3c2)cc1	59.2*	/	/	9.2	/	/
COc1c(C)cc(C(=O)C2CCCN(C(=O)c3ccc4[nH]ccc4c3)C2)cc1C (stereo unspecified)	-60.4	-10.9	75.0*	-0.8	-6.4	-18.6
CC(=O)OCCCNc1cc(SCc2ccco2)c2nonc2c1[N+](=O)[O-]	6.7	-24.9	73.0*	-1.0	-4.5	-19.3
N#Cc1ccccc1N=C1CCCN1Cc1ccccc1	-11.9	-17.4	34.5	4.5	-10.7	-2.5
CC(NC(=O)COC(=O)/C(=C/c1cccs1)c1cccs1)c1ccccc1 (stereo unspecified)	51.8*	-12.0	15.4	4.7	8.2	-14.1
O=C(CN1CCOCC1)NNc1c2ccccc2nc2ccccc12	11.0	-24.4	11.1	-0.2	9.0	1.2
CC(C)OC(=O)c1ccc(NC(=O)CSc2nc3ncccc3[nH]2)cc1	19.2	-17.9	19.5	10.9	-19.4	-8.6
CCOC(=O)c1cc(=O)c2c([N+](=O)[O-])ccc(OC)c2o1	-8.2	12.2	69.8*	0.2	-3.0	-6.9
CSc1nc2ccccc2c(=O)n1C1CCOC(C)(C)C1 (stereo unspecified)	2.2	-18.2	1.6	-0.6	-11.5	-15.4
CCOc1ccc(C(C(=O)NCC2CCCO2)N(Cc2cccs2)C(=O)c2snc(C(N)=O)c2N)cc1 (stereo unspecified)	53.6*	-9.2	20.4	23.8	-9.4	-4.7
Cc1c(N2C(=O)c3cccc4cccc(c34)C2=O)cnn1C	14.7	-19.3	51.2*	-0.9	-8.4	-22.7
FC(F)C(F)(F)C(F)(F)C(F)(F)c1cc(-c2ccccc2)n[nH]1	26.8	52.5*	42.2*	20.5	-2.9	86.6*
O=C(N[C@H](C(=O)N1CCC[C@H]1C(=O)NCCc1ccccc1Cl)c1ccccc1)C1CCCC1	11.8	/	/	23.5	/	/
CC1(C)C(C=C(Cl)Cl)C1C(=O)Nc1ccc([N+](=O)[O-])cc1 (stereo unspecified)	43.4	24.7	28.7	16.2	-5.5	49.6*
O=C(N[C@@H](Cc1cccnc1)C(=O)N1CCC[C@H]1C(=O)NC1CCCC1)c1ccccc1	5.3	/	/	0.4	/	/
CC(C)COc1ccc(CNC(=S)NCc2ccccc2)cc1	15.0	28.5	1.8	17.9	-3.4	-29.9
CN(C)C(CNC(=O)CSC(=S)N1CCCC1)c1ccccc1 (stereo unspecified)	-2.5	-29.3	7.7	1.1	/	-12.1
COCC(C)NC(=O)c1nn(Cc2ccccc2)c(=O)c2ccccc12 (stereo unspecified)	-6.0	-18.3	74.5*	-2.8	-10.9	-15.7
CCn1cc(/C=N/N=C2\CCC3C4CCc5cc(O)ccc5C4CC[C@]23C)c(C)n1 (stereo partly specified)	33.5	29.7	52.6	11.1	-2.0	38.1*
COc1cccc(CNC(=O)CCS(=O)(=O)c2cccc3nonc23)c1	-13.9	-13.8	59.1*	11.0	-10.0	-16.4
CCc1nc(SCC(=O)c2ccc3c(c2)OCCO3)c2ccccc2n1	31.9	4.9	57.7*	12.5	-4.0	-27.2
CCn1c(Cn2nnc(-c3ccccc3)n2)nnc1SCC(=O)Nc1cccc(C(C)=O)c1	7.4	8.2	55.6*	2.8	1.1	-8.3
COc1ccc(S(=O)(=O)N2CCOCC2)cc1N=Nc1sc(N)nc1-c1ccccc1	53.7*	-3.3	32.8	11.9	5.5	-4.4
Cc1ccc2c(c1)-n1c(nc3cc(Cl)ccc3c1=O)C(CC(C)C)NC2=O (stereo unspecified)	21.7	-16.0	5.1	6.9	/	-16.4
